A selection: hits, their analogues and other compounds. The true share with any hit is near 0.91%.
Hep lipid drop = hepatic lipid droplet formation modulation. AML12 mouse hepatocytes, oleate lipid droplets, BODIPY imaging. inhibition, % at 6.5 µM. 0.4% of 240,000 active;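 active = lipid droplet intensity inhibited by at least 50%, with more than 500 cells counted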
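Test system: AML12 hepatocytes (mouse); reagent: oleate loading, 100 µM; dosing: one dose, 6.5 µM compound; incubation: overnight exposure; signal: fluorescence imaging, 20x objective, two fields per well; read-out basis: % inhibition of corrected integrated BODIPY droplet signal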
zVAD death inh = L929 zVAD cell death inhibition; L929 zVAD necroptosis rescue, ATP luminescence, 24 h; with zVAD 60 µM; viability rescue, % at 10 µM; 0.38% of 220,000 active;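 active = activation, scaled between plate controls, above about 75%, limit read from the data; inactive = activation under that limit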
TNF death inh = blocks TNF-alpha induced death of Jurkat FADD-/- cells; Jurkat FADD-/- TNF necroptosis rescue, ATP luminescence, 24 h; 0 = TNF only, 100 = no-TNF cells; activation (protection from cell death), % at 10 µM; 0.068% of 220,000 active;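 active = activation, meaning protection from cell death, of at least 50% relative to plate controls; inactive = activation below 50%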;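 also: necroptosis triggered by 40 ng/mL TNF-alpha added together with compound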
Arbovirus anti = blocks arbovirus infection; inhibition, % at 10 µM; arbovirus infection cell-based antiviral screen; 0.37% of 200,000 active; in the data active = inhibition above about 30%
Pf gametocyte = P. falciparum stage V gametocyte viability inhibition | P. falciparum stage V gametocytes, ATP luminescence, 24 h | AID 743093 | inhibition, % at 10.9 µM | 0.065% of 150,000 active;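 active = inhibition above the mean plus 3 SD of compounds within the control limits, set per campaign, cut at about 38% in these data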
A number is an active result; n = inactive; x = no result shown.

SMILES	Hep lipid drop	zVAD death inh	TNF death inh	Arbovirus anti	Pf gametocyte
Cc1cc(C)c(NC(=S)NC(=O)c2ccc(-c3ccccc3)cc2)c(C)c1	n	n	n	30.2	x
CC(CCc1ccccc1)NC(=O)c1cc2sccc2n1C (configuration not stated)	n	n	n	42.0	x
C[C@H]1CN=C(N(C)C)N1CCCC1CCCCC1	x	x	x	x	n
CC(C)CSC1=NSC2=NC(=O)/C(=C\c3cccs3)C(=N)N12	x	n	n	48.4	n
CCCCN1C(=O)/C(=C(/C#N)C(=O)N2CCCC2)c2ccccc21	n	n	n	x	n
COC(=O)c1ccc(NS(=O)(=O)c2ccc3c(c2)oc(=O)n3C)cc1	x	n	n	n	x
CCOc1ccc(CCNC(=O)c2cc3sccc3n2C)cc1OCC	101.0	n	n	n	x
Cc1ccccc1N1CCN(C(=S)c2ccc(-c3cccc([N+](=O)[O-])c3)o2)CC1	n	n	n	n	x
O=C(Nc1ccc(Cl)cn1)C1COc2ccccc2O1 (configuration not stated)	n	n	88.9	n	n
O=C(c1ccccc1)C1CN(Cc2ccccc2)CCC1(O)c1ccccc1 (configuration not stated)	n	n	n	n	n
CCCCOC(=O)c1ccc(NC(=O)/C=C/c2cccs2)cc1	65	n	n	n	n
O=C(Nc1scc(-c2cccs2)c1C(=O)O)c1cccs1	n	n	n	49.6	x
Cc1cc(C)c[n+](C(C)C(=O)c2ccc(Cl)cc2)c1 (configuration not stated)	n	x	x	x	x
CCOc1ccc2nc(NC(=O)CCn3cccc3)sc2c1	x	85	n	n	x
O=C(Nc1scc(-c2ccccc2)c1C(=O)O)c1ccco1	n	n	n	42.5	x
COc1ccc(C)cc1NC(=O)CCS(=O)(=O)c1ccc2c(c1)oc(=O)n2C	n	x	x	x	x
CCOc1ccc2nc(NC(=O)C3=NN(c4ccccc4)C(=O)CC3)sc2c1	n	n	n	52	n
Nc1nc(-c2ccccc2)c(-c2ccc([N+](=O)[O-])cc2)s1	n	n	n	33.2	x
CCOc1ccc(NC(=O)N(Cc2ccc(C)cc2)Cc2ccccn2)cc1	n	x	x	x	x
Cc1ccc(CC2SC(=O)NC2=O)cc1Cl (configuration not stated)	n	84.3	n	n	n
CCCN1C(=O)c2ccc(C(=O)Nc3nccs3)cc2C1=O	n	n	n	n	n
O=C(c1ccc(COc2ccc3c(c2)CCC3)o1)N1CCN(c2ccccc2)CC1	x	n	n	x	n
CC(CCc1ccccc1)NC(=O)C1CCCN(C(=O)c2cc3sccc3n2C)C1 (configuration not stated)	n	n	n	n	n
CCOC(=O)c1ccc(NC(=O)CC2S/C(=N/N=C/c3c[nH]c4ccccc34)NC2=O)cc1 (configuration not stated)	n	n	n	31.1	x
COc1ccc(OC)c(/C=C/C(=O)OCC(=O)c2c(N)n(C)c(=O)n(C)c2=O)c1	n	n	n	n	n
SMILES	Hep lipid drop	zVAD death inh	TNF death inh	Arbovirus anti	Pf gametocyte
CCNC(=S)N1CCc2cc(OC)c(OC)cc2C1COc1ccc(OC)cc1 (configuration not stated)	n	n	n	n	n
Oc1ccc(Br)cc1-c1nc2cnccn2c1NC1CCCC1	n	n	n	61.9	x
Cc1ccc(N2C(=O)/C(=C\c3ccc(C(C)C)cc3)N=C2SC2CCOC2=O)cc1 (configuration not stated)	n	n	n	39.2	n
COc1ccc(NC(=O)CN2C(=O)NC(c3ccccc3)(c3ccccc3)C2=O)cc1	n	x	x	x	x
CCn1cc(Br)c(C(=O)Nc2nccs2)n1	n	n	n	n	n
CC(C)(C)c1cc(/C=N/NC(=O)C[n+]2ccccc2)cc(C(C)(C)C)c1O	n	x	x	x	x
COc1ccc(NC(=O)Nc2nccs2)cc1	n	n	n	n	n
COCCn1c(C)cc(C(=O)CSc2cc(C)c3ccccc3n2)c1C	n	n	n	30.6	x
O=C(O)c1ccc2[nH]c3c(c2c1)CSCC3	n	n	n	31	x
COC(=O)CCSCC(=O)N1N=C(c2ccc(OC)cc2)CC1c1cccc(OC)c1OC (configuration not stated)	n	n	n	n	n
Cc1noc(/C=C/N(C)C)c1S(=O)(=O)N1CCC(C(=O)Nc2ccc(Cl)cc2)CC1	n	x	x	x	x
N/C(Cc1ccc([N+](=O)[O-])cc1)=N\OC(=O)CC1CCCCC1	n	n	n	n	59.1
O=C(Nc1nc2ccccc2s1)c1cc(-c2ccccc2)nn1-c1ccccc1	n	n	n	49	n
COc1ccccc1-n1cnnc1SCC(=O)Nc1cc(C(C)(C)C)nn1-c1ccccc1	x	105.3	n	n	n
Cc1cc(C(=O)N2CCN(c3ccccc3)CC2)no1	x	n	n	n	x
O=C(CSc1ccc(Cl)cc1)N1N=CCC1c1ccccc1 (configuration not stated)	n	n	99.5	x	n
Cc1ccc(C)c(N(C)C(=O)CCS(=O)(=O)c2cccc3nonc23)c1	n	x	x	x	x
C/C(=N\NS(=O)(=O)c1ccccc1)c1cccc(NC(=O)c2cccc(Cl)c2)c1	n	n	n	47.3	n
CN(CCc1nc2ccc(Cl)cc2[nH]1)Cc1nc(CC2CC2)no1	n	n	n	n	n
COc1cc(/C=N/NC(=O)c2cccc(S(=O)(=O)N3CCCCC3)c2)cc(Br)c1O	n	n	n	n	x
Oc1ccc(Br)cc1-c1cc(-c2ccc(Cl)cc2)n[nH]1	n	n	n	74	x
CCSc1nc2c(sc3nc(C)cc(C)c32)c(=O)[nH]1	n	n	n	36.6	x
O=C(CSc1nc(-c2ccc(F)cc2)nc2c1Cc1ccccc1O2)Nc1ccc(C(=O)O)cc1	n	n	n	32	n
Cc1csc(Nc2ccccc2)[n+]1C	n	n	n	n	n
N#CCC(=O)Nc1ccc(C(=O)OCC(=O)Nc2ccccc2Sc2ccccc2)cc1	n	n	n	n	39.9
SMILES	Hep lipid drop	zVAD death inh	TNF death inh	Arbovirus anti	Pf gametocyte
Nn1c(SCC(=O)Nc2nccs2)nnc1C1CC1	n	x	x	x	x
Cc1cnc(NC(=O)C2COc3ccccc3O2)s1 (configuration not stated)	x	n	75.9	n	x
COc1ccc(-c2cc(C(F)(F)F)nc(S(=O)(=O)CCCC(=O)Nc3cccnc3Cl)n2)cc1OC	n	n	n	n	n
CC(=O)Nc1ccc2c(c1)ncn2-c1ccccc1	n	n	n	x	n
Cc1cc(-c2nnc(SCC(=O)Nc3ccc(C)c(C)c3)n2N)n[nH]1	n	x	x	x	x
COc1ccc(C)cc1NC(=O)C(Sc1nnc(Nc2cc(C)ccc2OC)s1)c1ccccc1 (configuration not stated)	73.4	n	n	n	n
O=[N+]([O-])c1cccc(-c2nc3ccccc3s/c2=N/O)c1	n	n	n	x	x

Screening data deposited in PubChem BioAssay by several laboratories.
